Test system: MS2 coat protein
Experiment: apparent Kd, MS2 coat protein; higher = weaker binding; RNA-MaP array; FMN 200 µM where present
Method in brief: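 The apparent Kd is reported as the median of filtered per-cluster binding-curve fits. To get these curves, designs transcribed by stalled E. coli RNA polymerase on Illumina sequencing-chip clusters were titrated with SNAP-549-labelled MS2 coat protein from 0.7 or 1.5 nM, doubling to 3 µM. Titrations were run without and then with constant ligand in 100 mM Tris-HCl pH 7.5, 80 mM KCl, 4 mM MgCl2, BSA, DTT, yeast tRNA and Tween-20, and green signal was normalised to red-channel RNA signal and control-cluster median Fmax.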

[1] = designed as: OFF switch for flavin mononucleotide, no ligand
[2] = ligand present: flavin mononucleotide, designed as: OFF switch for flavin mononucleotide
[3] = designed as: ON switch for flavin mononucleotide, no ligand
[4] = ligand present: flavin mononucleotide, designed as: ON switch for flavin mononucleotide

| Sequence | apparent Kd [1] | apparent Kd [2] | apparent Kd [3] | apparent Kd [4] |
| --- | --- | --- | --- | --- |
| GAUAGGACAGAGAAGGACGUAGCUAGAGAUACUAGCAUUAAGUCCUCAACAUGAGGAUCACCCAUGUAGGAUAUCUGUCCUAUC | 6.23 nM | 6.71 nM |  |  |
| UGUACGGACAUGAGGAUCACCCAUGUAACCAAGCAGUUGGUACAGGAUAUCGCUUAGUGACUGAGCGAGAAGGGUGGUUCUGCA |  |  | 45.2 nM | 62.6 nM |
| UGUUAAUUGUAGAAGGGUGACAUGAGGAUCACCCAUGUACUAAUGCGAUUUACGGCGCAUGUUCCACAGGAUAUACAGUUGAGU |  |  | 1270 nM | 274 nM |
| CCUCUACAUGAGGAUCACCCAUGUGAGGAUAUGCGAGGCGCGCCCGAUAGGCGCGCCGGUAGAAGGCAUGUGGU | 23.5 nM | 50.5 nM |  |  |
| GUGGUACAUGAGGAUCACCCAUGUGUGGGCGCGUGAGGAUAUGUCCGUACCUGGCGUACGAUAGAAGGCAUGGUGC |  |  | 73.9 nM | 34.6 nM |
| UUUUAACAUGAGGAUCACCCAUGUGAGGAUAUCGAAAUUUAUAUUAAUAUUUAUUUAACGAGAAGGCACAUUUU | 96.4 nM | 88.4 nM |  |  |
| GUAGCAUCAAUUAUACAUGAGGAUCACCCAUGUUACAUGGGUAAGGAUAUUGAGGUUAUUAUUGGCAAGAAGGUACUAUGCUAC |  |  | 409 nM | 168 nM |
| CUAUGUUAGCAGGAUAUGCCAUUAUUCCUUUUCGCAGAAGGGCUUACAUGAGGAUCACCCAUGUUACAUUUCUU | 12.4 nM | 17.6 nM |  |  |
| AUAGUAGAAGUGAGGAUAUCGUAGAUUUUAGGAAACGAGAAGGCACAUGAGGAUCACCCAUGUAAGAUGGAGGU | 280 nM | 298 nM |  |  |
| GGAGAGUUCACAGGAUAUCAUGGGUAGUUAUUUUGAGAAGGGUGAACAAGGAACAUGAGGAUCACCCAUGUAUCCUGGAAGGGC |  |  | 39.9 nM | 60.5 nM |
| AUGCCUUAUGUAGGAUAUGCAUAGCGUUGCUAUGCAGAAGGACAUGAGGAUCACCCAUGUAUGUAUUCCAUACAUAUCUGGCAU | 26.8 nM | 343 nM |  |  |
| UCCUUACAUGAGGAUCACCCAUGUCAGGAUAUCUCCACACUGCGCUUGCGCAGUGUAUAGAGAAGGGACGGGCU | 34.2 nM | 26.2 nM |  |  |
| AAUAUGUGAGGAUAUCAGGUGUGCUAGCGUACUGGUACAUCUGAGAAGGCACAUGAGGAUCACCCAUGUAUCUU | 24.4 nM | 87.4 nM |  |  |
| AAUAAGGUCACAGGAUAUACUACAUCCAAUGCGGUAGAAGGGUGACACUUACUGUGCAGACAUGAGGAUCACCCAUGUAACCAC |  |  | 53 nM | 10.4 nM |
| UUUGUUUAUGUGAGGAUAUACUGUUUGUAUUGAUUGUAGAAGGUACAUGAGGAUCACCCAUGUUUUGUAUUUAU | 18.8 nM | 19.4 nM |  |  |
| AACCUAUUACAGAAGGCCAGCUACAUGAGGAUCACCCAUGUCGAGUCAUGGAGGAUAUGUAGUAAUCUGCACGCGUGCGGGCAC |  |  | 49.8 nM | 6.65 nM |
| UUUUAACAUGAGGAUCACCCAUGUGAGGAUAUCGAAAUUUAUAUUAAUAUUUAUAUAACGAGAAGGCACAUUUU | 68.4 nM | 90.1 nM |  |  |
| UUGGACGUCGUAGGAUAUGUAGUAUAUUCCUACAUGAGGAUCACCCAUGUUGACAUGGAAGAAGGACAGAAGGACGAUGUCCAU |  |  | 6.54 nM | 5.01 nM |
| GGUGGUGUCCGAGGAUAUCGUUAGGCGUUGUUGCGAGAAGGCGGACAUGAGGAUCACCCAUGUUUGAUGAAAGAGGAGGUUGUG | 98.5 nM | 123 nM |  |  |
| AAUAAACUCACAGGAUAUAGCAUAGGUCGCGUGUACUUACAGGCGACUAUGCUAGAAGGGUGACCACAUGAGGAUCACCCAUGU |  |  | 887 nM | 188 nM |
| UACAUUACUUAGAAGGGAUAUAUAUAAUUUUAAUCAGGAUAUAGAUACAGUACAACAUGAGGACAUGAGGAUCACCCAUGUAUU |  |  | 31.4 nM | 23.2 nM |
| AGAUCUCAAUAAGAUCCAAUACGAACAUGAGGAUCACCCAUGUAGGAUAUGCUAGAAGUAGAGUAGCAGAAGGACAAUUACCUU | 19.9 nM | 19.7 nM |  |  |
| UGGUACAUGGGAGGAUAUGGGUUGAUAACAUGAGGAUCACCCAUGUUAAAUAUGCCGAGAGGCAACUAGAAGGCCCAUGUACCU |  |  | 482 nM | 38.2 nM |
| GCUAAGCGAAUCAAGAUGGAUAGAACAUGAGGAUCACCCAUGUAGGAUAUGCUACACAAAGUGUAGCAGAAGGACAAGCUUAGC | 19.9 nM | 33.5 nM |  |  |

| Sequence | apparent Kd [1] | apparent Kd [2] | apparent Kd [3] | apparent Kd [4] |
| --- | --- | --- | --- | --- |
| CUAUUGGUAACAGGAUAUAUGAGUCCUACAUGAGGAUCACCCAUGUAGGUGAUCAAACGUGAUUAGUAGAAGGGUUACCAAUAG |  |  | 15.6 nM | 7.77 nM |
| CUCCUCGAAGGAUAUACUGUGGAUCAUAAGUCAGGGAGGUUACAUGAGGAUCACCCAUGUAGAAGGUCGAGGUG | 67.2 nM | 428 nM |  |  |
| CAACCACAUGAGGAUCACCCAUGUGAGGAUAUGAUACUAUGUACUUCGGUACAUAGUAUCAGAAGGCACAGGUG | 82 nM | 73.4 nM |  |  |
| UAAAAGCUAGGAUAUACAUGAGGAUCACCCAUGUACCGGCUUGGCCCUGGUCCUAAAUGUAGAAGGAGCACGCC | 15.2 nM | 23.9 nM |  |  |
| GUAAUAAAGAUCCAAUUAUACUACAUGAGGAUCACCCAUGUGCAGGAUAUCGAGAGUUUAUAAUUCGAGAAGGGCAAAUUCAUU | 73 nM | 159 nM |  |  |
| AUAUGAUAGAUAGGAUAUACAGUGGUUUUAUAAGUAGAAGGAUCAAAUGGGAAUUAUACAUGAGGAUCACCCAUGUUUUUGGAU |  |  | 58.6 nM | 40.4 nM |
| GGACGUCUCAUUAACAUGAGGAUCACCCAUGUCGAUAGACAUGAGGAUAUGGAUCCGAAUCGGAUCCAGAAGGCAUGGACGUCC |  |  | 1170 nM | 72.4 nM |
| ACGACGAAAGUCGAACGAUGUAGCAGAAGGACAUGAGGAUCACCCAUGUCAGCUGUAACAGCCAUGUAGGAUAUGCUACAUCGU | 4.29 nM | 5.41 nM |  |  |
| CGCUGUCAUGCAGGAUAUGCAUUGGAUUACAAUGCAGAAGGGCGAUUACAUGAGGAUCACCCAUGUGUAGACGGUGAAGAAGAG |  |  | 137 nM | 13.1 nM |
| AUCAGCUCGGCAGGAUAUACAUCACUGCUUCGGCAGUGUAUUAAGAUCACAUGAGGAUCACCCAUGUAGAAGGGCCGAGCUGAU | 34.1 nM | 389 nM |  |  |
| GCACUUUUAUUUGAACCGAUACGAACAUGAGGAUCACCCAUGUAGGAUAUGCUAAAAGUUGUGAUGCAGAAGGACAUUAAGUGC | 7.73 nM | 9.21 nM |  |  |
| UUUCUGUGAGGAUAUCAGUAGUAAAUAAAUAAAAUUACUACUGAGAAGGCACAUGAGGAUCACCCAUGUUCCUU | 12.2 nM | 29.7 nM |  |  |
| UUGCGGUAGGAGAAGGACAGAGGCUUCAUUACAUACAUGAGGAUCACCCAUGUAGGAUAUCCUACCUAACGCGGACUCCUCCUG | 10.7 nM | 20.1 nM |  |  |
| UGCAGACGAGGAUAUGAUGUCAUAGACAUGAGGAUCACCCAUGUGAUCAAUUAAUUAAGAUCAGAAGGCGUCUGCA | 315 nM | 218 nM |  |  |
| UUCAUGUGAGGAUAUGCGGCGUCAGGUGGGCCUGUCGCUGAGCAGAAGGCACAUGAGGAUCACCCAUGUGCUCC | 31.7 nM | 62.5 nM |  |  |
| CCAGGCUGUGUGAGGAUAUGCUGGUCCUUGGAUCAGCAGAAGGCACAUGAGGAUCACCCAUGUGAGUAGCUUGG | 16.2 nM | 62.2 nM |  |  |
| ACGGCUGUCAGAGGAUAUGGUUACAUGAGGAUCACCCAUGUCAAGGGUCUAACUAAGUAUAGCUACUAGAAGGCUGAUGGCCGA | 158 nM | 107 nM |  |  |
| CGGAAACAAGGAUAUACAUGAGGAUCACCCAUGUCGCUAACUGCGCUCUUGUGAUCCGGUAGAAGGUGUGAAUA | 29.8 nM | 41 nM |  |  |
| CCAGCGAGUGUGAGGAUAUGCUGGUCCUUGGAUCAGCAGAAGGCACAUGAGGAUCACCCAUGUGAAAACGUUGG | 28.8 nM | 179 nM |  |  |
| AGAGAAUACUCAGGAUAUCUUAAUAGAAAGAGUAGAGAAGGGAGACAUGAGGAUCACCCAUGUGAAGUCUUGAGACUACAUGGU | 367 nM | 470 nM |  |  |
| UAAUCUCAGAUAGGAUAUAUAGGAUGAUUUAAGACCGAACAUGAGGAUCACCCAUGUGAUUAUUUGUAGAAGGAUCAAUGACCC |  |  | 72.4 nM | 79.2 nM |
| UGUCUAUUUGAAGGAUAUCUAAGCAUAAACCAGAGAGAAGGUCAAUUAUACAUGAGGAUCACCCAUGUUGAGAUUAAUGGGUUA | 27.1 nM | 40.3 nM |  |  |
| AUGUGACGGUGCGCAUGUGGACGGAGAAGGCAGACAUGAGGAUCACCCAUGUGAGCCUGCUAUUCUGAGGAUAUCCGUUCGCAC | 31.7 nM | 158 nM |  |  |
| GCAGACGUAGUGAGGAUAUGCUCUACCUCGGUAGAGCAGAAGGCACAUGAGGAUCACCCAUGUGAUUUCUCUGC | 37.2 nM | 421 nM |  |  |
